According to ChEMBL document CHEMBL1275284, “Therapeutic potential of sulindac hydroxamic acid against human pancreatic and colonic cancer cells” (Eur J Med Chem, 2010):
The source made the active and inactive calls. No cut-off for these calls is given here.

What was measured:
MIA PaCa-2 [1] = experiment: Cytotoxicity against human MIAPaCa2 cells after 72 hrs by WST-1 assay; type: functional, cell-based; settings: MIA PaCa-2, 72 h
[2] = Cytotoxicity against human COLO320 cells after 72 hrs by WST-1 assay; type: functional, cell-based; settings: COLO 320, 72 h
MIA PaCa-2 [3] = experiment: Induction of apoptosis in human MIAPaCa2 cells assessed as DNA internucleosomal fragmentation at 200 uM after 48 hrs relative to control; type: functional, cell-based
Outline: (§1)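 MIA PaCa-2 or COLO320 cells (DMEM, 10% FBS, 2.5% horse serum, 37 °C, 5% CO2) treated 48 h at 200 µM. Oligonucleosomal fragments in the cytoplasmic fraction measured, along with necrotic death, expressed relative to untreated control. Mean ± SEM, n = 3.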

COLO 320 [4] = experiment: Induction of apoptosis in human COLO320 cells assessed as DNA internucleosomal fragmentation at 200 uM after 48 hrs relative to control; type: functional, cell-based; outline: as §1
MIA PaCa-2 [5] = experiment: Induction of apoptosis in human MIAPaCa2 cells assessed as increase in caspase 3/7 activation at 200 uM after 24 hrs by spectrofluorimetry relative to control; type: functional
Outline: (§2)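 Caspase 3/7 activity assayed after 24 h exposure of cells to 200 µM compound. Fluorescent signal of treated cells expressed as a ratio to that of vehicle-only untreated cells. Mean ± SEM, n = 3.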

COLO 320 [6] = experiment: Induction of apoptosis in human COLO320 cells assessed as increase in caspase 3/7 activation at 200 uM after 24 hrs by spectrofluorimetry relative to control; type: functional; outline: as §2
MIA PaCa-2 [7] = experiment: Induction of apoptosis in human MIAPaCa2 cells assessed as change in Bax to Bcl2 mRNA expression ratio at 200 uM after 24 hrs by RT-PCR assay relative to control; type: functional, cell-based
Outline: (§3)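 Cells exposed 24 h to 200 µM compound. bax and bcl-2 mRNA measured by semi-quantitative RT-PCR, normalized to GAPDH mRNA, and the bax:bcl-2 ratio compared with control. Mean ± SEM, n = 3.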

COLO 320 [8] = experiment: Induction of apoptosis in human COLO320 cells assessed as increase in Bax to Bcl2 mRNA expression ratio at 200 uM after 24 hrs by RT-PCR assay relative to control; type: functional; outline: as §3
HUVEC [9] = experiment: Cytotoxicity against HUVEC at 0.1 uM after 96 hrs by trypan blue exclusion test; type: cell-based; settings: human
HUVEC [10] = experiment: Antiangiogenic activity in HUVEC assessed as inhibition of bFGF-induced cell proliferation at 0.1 uM after 96 hrs by haemocytometry; type: functional, cell-based; settings: Homo sapiens
HUVEC [11] = experiment: Antiangiogenic activity in HUVEC assessed as inhibition of VEGF-induced cell proliferation at 0.1 uM after 96 hrs by haemocytometry; type: functional, cell-based; settings: Homo sapiens

SMILES | IC50 (MIA PaCa-2 [1]) | IC50 [2] | Activity (MIA PaCa-2 [3]) | Activity (COLO 320 [4]) | fold change (FC) (MIA PaCa-2 [5]) | fold change (FC) (COLO 320 [6]) | Activity (MIA PaCa-2 [7]) | Activity (COLO 320 [8]) | Activity (HUVEC [9]) | Activity (HUVEC [10]) | Activity (HUVEC [11])
CC1(C)OC(=O)C(c2cccc(F)c2)=C1c1ccc(S(C)(=O)=O)cc1 | > 200 µM | > 200 µM |  |  |  |  |  |  |  |  | 
CSc1ccc(C=C2C(C)=C(CC(=O)NO)c3cc(F)ccc32)cc1 | 32 µM | 6 µM | inactive | inactive | 5 | 5 | inactive | 130% | Non-toxic | Active | Active
CSc1ccc(/C=C2/C(C)=C(CC(=O)O)c3cc(F)ccc32)cc1 [SULINDAC SULFIDE] | 146 µM | 38.7 µM | inactive | inactive |  |  | inactive |  |  | Active | Active
CC1=C(CC(=O)O)c2cc(F)ccc2/C1=C\c1ccc([S+](C)[O-])cc1 (stereo not drawn) [SULINDAC] | > 200 µM | > 200 µM | inactive | inactive |  |  |  |  |  |  | 
CC1=C(CC(=O)NO)c2cc(F)ccc2C1=Cc1ccc(S(C)(=O)=O)cc1 | 44.4 µM | 26.2 µM | inactive | inactive | 5 | 5 |  |  | Non-toxic | Active | Active
CC1=C(CC(=O)O)c2cc(F)ccc2/C1=C\c1ccc(S(C)(=O)=O)cc1 [EXISULIND] | > 200 µM | > 200 µM | inactive | inactive |  |  |  |  |  | Active | Active
CC1=C(CC(=O)NO)c2cc(F)ccc2C1=Cc1ccc([S+](C)[O-])cc1 (stereo not drawn) | 64.1 µM | 62.5 µM | inactive | inactive | 5 | 5 |  |  | Non-toxic | Active | Active
